Screening data from PubChem.
CHO parental Ca: ATP-evoked calcium signal inhibitors, parental CHO, primary screen, counter-screen for OX1R antagonist project, cell-based, fluorescence, Fluo-8 calcium dye. parental CHO-K1, ATP-induced calcium, Fluo-8 fluorescence. inhibition, % at 5.6 µM. 0.63% of 330,000 active. AID 463079, 2010;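 active = inhibition above that plate's mean sample inhibition plus 3 SD, cut at about 26% in these data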;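 note: 0% = ATP-challenged DMSO wells and 100% = DMSO wells without ATP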
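Measured by: calcium-sensitive Fluo-8 fluorescence / Test system: CHO parental line / Controls: ATP-challenged DMSO wells low, unchallenged DMSO wells high / Measure: % inhibition / Compound: single nominal dose of 5.6 µM per compound / Replicates: single well per compound, no replicates / Reagent: ATP as calcium-mobilizing challenge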
OX1R antag-1: OX1R (HCRTR1) antagonists, primary screen, fluorescence, CHO/OX1R cells, Fluo-8 calcium, orexin A; Fluo-8 calcium fluorescence; Orexin/Hypocretin receptor type 1 (Homo sapiens), O43613; inhibition, % at 5 µM; AID 434989, 2010; 0.43% of 330,000 active;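 active = inhibition above its plate's threshold, mean inhibition of all tested compounds on the plate plus 3 SD, cut at about 37% in these data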;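 note: 0% = orexin A challenge wells and 100% = SB-334867-A antagonist wells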
Target sequence (O43613 whole entry, looked up): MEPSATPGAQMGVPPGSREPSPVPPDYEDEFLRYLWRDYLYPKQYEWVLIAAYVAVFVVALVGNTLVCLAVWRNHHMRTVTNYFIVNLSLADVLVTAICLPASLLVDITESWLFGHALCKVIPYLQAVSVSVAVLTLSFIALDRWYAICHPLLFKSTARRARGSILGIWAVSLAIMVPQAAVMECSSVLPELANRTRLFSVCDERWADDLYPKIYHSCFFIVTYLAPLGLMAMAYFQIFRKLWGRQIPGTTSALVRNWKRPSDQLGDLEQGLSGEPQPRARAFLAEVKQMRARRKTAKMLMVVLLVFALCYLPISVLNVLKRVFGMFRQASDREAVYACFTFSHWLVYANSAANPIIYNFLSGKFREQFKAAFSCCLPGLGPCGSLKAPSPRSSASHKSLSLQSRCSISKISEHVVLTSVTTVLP
GalR3 antagonist: GalR3 antagonists in HEK293 cells, primary screen, cell-based, fluorescence readout; inhibition, % at 3 µM; AID 651719, 2012; HEK293 GalR3-CNG cAMP membrane potential fluorescence; galR3 body fused to GalR1 C-terminus; 0.44% of 360,000 active; Galanin receptor type 3 (Homo sapiens), O60755;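 active = inhibition above the screen-wide average plus 3 SD, cut at about 13% in these data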;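 note: forskolin and galanin both at EC90 stimulate the cells; cAMP rise reported by CNG channel membrane potential dye signal; 0% = forskolin plus galanin with DMSO and 100% = forskolin alone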
TAAR1 agonist: human TAAR1 agonists, primary screen, Fluo-8 calcium fluorescence, CHO RD-HGA16 cells | vehicle wells 0%, saturating PEA agonist 100% | AID 624467, 2012 | activation, % at 3 µM | Trace amine-associated receptor 1 (Homo sapiens), Q96RJ0 | 0.99% of 360,000 active;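 active = activation above the mean activation of all test compounds in the run plus 3 SD, cut at about 38% in these data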
Target sequence (Q96RJ0 whole entry, looked up): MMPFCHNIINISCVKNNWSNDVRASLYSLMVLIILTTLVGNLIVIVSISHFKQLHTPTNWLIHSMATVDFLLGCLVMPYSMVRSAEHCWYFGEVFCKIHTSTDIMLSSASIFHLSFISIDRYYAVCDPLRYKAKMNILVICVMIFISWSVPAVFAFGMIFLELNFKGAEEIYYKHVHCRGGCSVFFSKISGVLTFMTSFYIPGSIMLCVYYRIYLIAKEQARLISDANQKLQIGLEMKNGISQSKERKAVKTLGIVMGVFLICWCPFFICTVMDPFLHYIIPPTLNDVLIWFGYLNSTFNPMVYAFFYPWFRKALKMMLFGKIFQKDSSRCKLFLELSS
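Test system: RD-HGA16 (CHO) cells co-expressing Gα16 and hTAAR1 / Benchmarks: DMSO vehicle as 0%, PEA at EC100 as 100% / Repeats: no replicates (n 1) / Measure: % activation from peak over basal fluorescence ratio, DMSO-to-PEA scaled / Timing: 17-24 h plating, Fluo-8 75 min 37 °C, 30 min RT / Technique: kinetic Fluo-8 calcium fluorescence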
TAAR1 antagonist: human TAAR1 antagonists, primary screen, Fluo-8 calcium fluorescence, CHO RD-HGA16 cells; Trace amine-associated receptor 1 (Homo sapiens), Q96RJ0; antagonist; inhibition, % at 3 µM; 1.5% of 360,000 active;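 active = inhibition above a per-plate cutoff, the mean inhibition of test compounds on that plate plus 3 SD, cut at about 49% in these data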;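 note: 0% = DMSO plus EC80 beta-PEA response and 100% = DMSO alone without agonist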
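Test system: CHO RD-HGA16 cells bearing hTAAR1 | Reagent: β-PEA, EC80 | Compound dosing: 3 µM, single point | Schedule: Dye loading 75 min at 37 °C, then 30 min room temperature | Signal: Calcium fluorescence with Fluo-8 | Evaluation: Percent inhibition of PEA-evoked calcium signal, max/basal emission ratio | Control set: DMSO-only wells and EC80 β-PEA-stimulated wells | Repeats: Singlicate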
OX1R antag-2: antagonists of human orexin 1 receptor (OX1R). Orexin/Hypocretin receptor type 1 (Homo sapiens), O43613. OX1R-expressing cells, FRET antagonist read-out. inhibition, % at 6.6 µM. 1.8% of 330,000 active. AID 485270, 2010; in the data active = inhibition mostly above about 38%, no sharp cut-off; inactive = mostly below about 40%;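 note: 0% = agonist challenge alone and 100% = reference antagonist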
Starred values were filed as active, the others as inactive; x = not tested or not shown. Hits are enriched below; roughly 4.2% of the tested compounds scored in any of these assays.

SMILES | CHO parental Ca | OX1R antag-1 | GalR3 antagonist | TAAR1 agonist | TAAR1 antagonist | OX1R antag-2
CC(C)c1ccc(NC2CCCN(C(=O)CN3CCOC3=O)C2)cc1 (stereo unspecified) | -6.1 | -9.0 | -2.2 | 3.1 | -17.4 | 15.7
O=C(NNC(=O)C1CC1)c1cccc([N+](=O)[O-])c1 | x | x | -0.3 | 2.6 | -23.2 | x
C=CCn1c(Sc2ncc([N+](=O)[O-])s2)n[nH]c1=O | 11.3 | 20.7 | 4.0 | 5.2 | -12.1 | 56.5*
COC(=O)CCCn1cc(CN2CC(N3CCCC3)CS2(=O)=O)nn1 (stereo unspecified) | x | x | -4.0 | 3.1 | 0.8 | x
COc1ccc(C(=O)OCC(=O)N2CCc3ccccc32)cc1S(=O)(=O)N1CCOCC1 | -11.4 | -19.7 | -7.4 | 4.8 | -5.1 | 6.2
C=CCCCN(Cc1ccccc1)S(=O)(=O)c1ccccc1Br | 44.0* | 27.3 | -6.6 | 5.3 | 45.1 | 20.9
CCN(CC)Cc1c(O)ccc2c([N+](=O)[O-])c(C)n(-c3ccc(OC)cc3)c12 | -15.5 | -18.2 | -3.8 | 1.5 | -0.3 | 1.9
CCOC(=O)c1ccc(NC(=S)N2CCCC(C(=O)OCC)C2)cc1 (stereo unspecified) | -20.5 | -27.5 | -4.0 | 35.6 | 37.3 | 22.6
O=C(CNC(=O)c1nc[nH]c1C(=O)N1CCc2ccccc2C1)OCc1ccccc1 | -15.7 | -17.3 | -0.8 | 21.0 | 61.9* | 32.8
O=C1c2c(O)cc(O)cc2O[C@@]12c1c(cc(O)c3c1O[C@H](c1ccc(O)cc1)[C@@H](O)C3)O[C@@H]2c1ccc(O)cc1 | -7.4 | -4.6 | -2.9 | 3.4 | -25.0 | 5.2
Cc1cc(OCC(=O)Nc2ccncc2)ccc1Cl | 30.2* | 3.2 | -6.1 | 9.1 | -1.1 | 35.1
O=[N+]([O-])c1nn(-c2ccc3c(c2)OCCO3)n(O)c1=NCCCO | 4.6 | -18.9 | -1.6 | 7.1 | -2.9 | 73.7*
Cc1cc(C(F)(F)F)c(C#N)c(SCC(=O)Nc2nc3ccccc3s2)n1 | -10.8 | 21.9 | 0.1 | 10.6 | -1.7 | 73.5*
CC1CC1C(=O)OCC(=O)NNC(=O)c1ccc([N+](=O)[O-])cc1 (stereo unspecified) | -11.6 | 9.0 | -3.3 | 5.2 | 5.2 | 34.3*
COc1cccc(Nc2ncnc3ccc(Br)cc23)c1 | x | x | -6.7 | 0.7 | -39.9 | x
COc1cccc(N(C(=O)c2snc(C(N)=O)c2N)C(C(=O)NCC2CCCO2)c2cccs2)c1 (stereo unspecified) | -17.0 | -31.1 | -9.9 | -0.5 | 16.2 | 4.8
COc1ccc(NC(=O)CCC(=O)Nc2nnc(C(C)C)s2)cc1Cl | -10.3 | -20.5 | 2.6 | 4.3 | -4.3 | 15.5
CN1CCN(S(=O)(=O)c2ccc([N+](=O)[O-])cc2)CC1 | 0.0 | -3.3 | -0.1 | 3.9 | -11.1 | 30.9*
Cc1ccc(C)n1-n1c(C)nc2sc(-c3ccccc3)cc2c1=O | 38.5* | 27.3 | 0.5 | 0.4 | 12.1 | 57.2
CC(=O)Oc1ccc(/C=N/NC(=O)c2ccc(N(C)S(=O)(=O)c3ccccc3)cc2)cc1 | 1.9 | -7.0 | 2.1 | 12.0 | 55.3* | 13.9
CC(OC(=O)c1cc2sccc2n1C)C(=O)NCc1ccc2c(c1)OCO2 (stereo unspecified) | 1.8 | 3.2 | -6.9 | 12.2 | 14.0 | 14.4
CCOC(=O)C1CCCN(C(=S)Nc2ccc(F)cc2)C1 (stereo unspecified) | -10.9 | -17.1 | -4.0 | 51.3* | 29.6 | -6.0
Cc1ccc(-c2nnc(SCc3nc(N)nc(Nc4ccccc4C)n3)n2N)cc1 | -20.0 | -7.3 | -0.6 | 3.8 | 8.0 | 14.4
O=C(Nc1ccccc1-c1nnn(CC(=O)N2CCOCC2)n1)c1ccccc1F | -7.9 | -4.9 | 0.2 | 6.6 | 7.1 | 26.1
Cc1cccc(NC(=O)C2CCCCN2S(=O)(=O)c2ccccc2)c1C (stereo unspecified) | -15.9 | 5.1 | -3.6 | 0.8 | -6.6 | 32.6*
SMILES | CHO parental Ca | OX1R antag-1 | GalR3 antagonist | TAAR1 agonist | TAAR1 antagonist | OX1R antag-2
Cn1nnnc1Sc1ncnc2scc(-c3ccc([N+](=O)[O-])cc3)c12 | -8.0 | 1.1 | -3.8 | 4.0 | 22.0 | 39.3*
O=C(N/N=C/c1ccc[nH]1)c1ccccc1OCc1ccc(F)cc1 | -28.7 | -22.4 | -6.9 | -1.4 | -5.9 | 15.7
c1ccc(CNc2c(-c3cccc(SC4CCCCC4)c3)nc3ccccn23)cc1 | 81.8* | 73.4* | -4.2 | 2.5 | 54.6* | 35.3
COc1ccc(S(=O)(=O)N(C(=O)c2ccco2)c2cc3sc(=O)oc3c3ccccc23)cc1 | 66.0* | 59.5* | 3.2 | 3.2 | 17.0 | 2.4
CCN(CC(=O)Nc1ccccc1OC)C(=O)CSCc1c(C)noc1C | -8.1 | -5.8 | 0.5 | 0.7 | -1.2 | 8.7
COc1cc2c(cc1OC)C(c1ccccc1)N(C(=O)c1ccco1)CC2 (stereo unspecified) | -12.8 | 2.9 | -3.8 | -0.6 | 13.3 | 33.0*
CCOC(=O)c1c(-c2ccccc2)oc2ccc(OC(C)=O)cc12 | -8.8 | -1.6 | -6.8 | 10.2 | 6.1 | 64.0*
CCNC(=O)C(=O)NCC1CCCN1S(=O)(=O)c1cccs1 (stereo unspecified) | -4.7 | -12.0 | 2.1 | 0.4 | 9.9 | 6.9
CCN(C(=O)CSc1nnc(-c2ccccc2)o1)c1c(N)n(Cc2ccccc2)c(=O)[nH]c1=O | -16.6 | 0.8 | -3.3 | 0.3 | -8.8 | 70.1*
O=C(NCc1cccnc1)[C@@H]1CC=C[C@@H]2CCN(Cc3ccc(Cl)c(Cl)c3)C(=O)[C@@H]21 | -16.1 | -19.1 | -2.5 | 2.4 | 12.7 | 28.3
C/C(=N\NC(=O)c1cc(O)ccc1O)c1cccc(NC(=O)c2ccc(Cl)cc2)c1 | -7.3 | -26.9 | -3.6 | 5.3 | 51.3* | 22.2
O=C(OCCCOC(=O)c1ccc([N+](=O)[O-])o1)c1ccc([N+](=O)[O-])o1 | -2.8 | 1.0 | -4.7 | 2.2 | 2.5 | 52.9*
O=C(N/N=C/c1ccc(O)cc1)c1ccc(NC(=O)c2ccccc2Br)cc1 | -2.0 | -7.1 | -3.4 | 3.3 | 37.0 | 18.9
COc1ccc(CCNC(=O)C(=O)NCC2CCCN2S(=O)(=O)c2ccccc2)cc1OC (stereo unspecified) | -15.2 | -7.4 | 5.8 | 16.7 | 49.1* | 24.9
O=C(NCC1COc2ccccc2O1)c1ccc(Cl)c(S(=O)(=O)N2CCOCC2)c1 (stereo unspecified) | -26.9 | 12.7 | -3.2 | 6.5 | 7.7 | 14.2
Cc1ccc(N(CC(=O)NC(C)c2ccccc2)S(=O)(=O)c2c(C)noc2C)cc1 (stereo unspecified) | -20.1 | 13.7 | -3.0 | -2.4 | -27.9 | 51.7*
CCOC(=O)CNc1nc(Cl)nc(Nc2ccc(Cl)cc2)n1 | 9.8 | -9.9 | -5.7 | -0.4 | -31.5 | 8.7
O=C(CSc1nc(=O)n(CCCN2CCOCC2)c2c1CCC2)Nc1ccc(F)cc1 | -12.4 | -19.8 | -3.6 | -1.0 | 5.4 | 12.7
